GSK3A inh: blocks human GSK-3 alpha kinase. inhibition, % at 10 µM. 0.1% of 320,000 active. ADP-Glo luminescence, 60 min. AID 2650;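 active = more than half of replicates show inhibition above 20%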;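 note: GST-tagged GSK-3 alpha with peptide substrate and 25 µM ATP; 0% = DMSO neutral wells and 100% = GW8510 positive control wells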
AI-2 QS mod: Vibrio harveyi AI-2 quorum sensing modulation; Vibrio harveyi JMH597 AI-2 luminescence/OD600 ratio, 9 h; hits give low values; strain lacks LuxN and CqsS sensors; 0 = neutral-control median; activity change, % at 7.5 µM; 0.4% of 300,000 active; AID 2094; in the data active = activity change below about -75%, passing the limit was not always enough;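 note: luminescence divided by OD600 gain over 9 h not by final OD600 alone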
GSK3B inh: human GSK3beta kinase inhibition; 0.038% of 300,000 active; activity score (negative = inhibition), % at 10 µM; GST-GSK3beta kinase, ADP-Glo luminescence, 60 min; hits give low values;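 active = more than half of replicate wells score below -50%, meaning over 50% inhibition versus plate controls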;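 note: 0% = median DMSO wells and -100% = median GW8510 positive control wells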
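Assay system: GST-fused GSK3beta enzyme, cell-free / Medium: Tris pH 7.5 buffer with MgCl2, DTT, BSA, heparin / Also added: peptide substrate plus 25 µM ATP (final) / Compound: 10 µM single point / Timing: kinase reaction with compound 60 min at room temperature / Detection: ADP-Glo luminescence / Benchmarks: DMSO neutral wells and GW8510 at 20 µM as positive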
STK33 inh: human STK33 kinase inhibition. AID 2661. 0.073% of 320,000 active. inhibition, % at 10 µM. purified STK33, MBP phosphorylation, ADP-Glo luminescence;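 active = inhibition at or above 25%, using the most active replicate where run in duplicate; inactive = inhibition below 25%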
Target sequence (Q9BYT3 whole entry, looked up): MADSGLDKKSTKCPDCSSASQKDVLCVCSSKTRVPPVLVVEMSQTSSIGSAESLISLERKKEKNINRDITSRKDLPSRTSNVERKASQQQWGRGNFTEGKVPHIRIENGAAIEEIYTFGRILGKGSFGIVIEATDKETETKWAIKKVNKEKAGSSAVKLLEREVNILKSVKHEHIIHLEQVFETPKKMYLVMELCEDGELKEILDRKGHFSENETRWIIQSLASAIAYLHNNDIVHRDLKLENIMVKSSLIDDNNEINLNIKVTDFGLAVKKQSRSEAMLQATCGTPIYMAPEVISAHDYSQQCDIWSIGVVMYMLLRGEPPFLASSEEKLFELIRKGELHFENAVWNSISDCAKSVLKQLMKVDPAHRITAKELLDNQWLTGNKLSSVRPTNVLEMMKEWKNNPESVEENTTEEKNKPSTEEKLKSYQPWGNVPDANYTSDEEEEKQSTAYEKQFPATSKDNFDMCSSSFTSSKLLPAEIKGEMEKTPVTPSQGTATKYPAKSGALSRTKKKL
Rce1 inh: blocks yeast Ras-converting enzyme; Q03530; yeast membranes, quenched prenylated peptide cleavage fluorescence; calls only; 0.27% of 290,000 active;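 active = fall in fluorescence gain of 50% or more versus controls, with final raw signal at or below 3038400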;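 note: plate controls were neutral control wells for no effect and wells lacking membranes for full effect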
DYRK1A inh: Dyrk1A (rat) kinase inhibition. ADP-Glo luminescence, NFATc1 peptide. inhibition, % at 12.5 µM. 0.43% of 310,000 active; in the data active = inhibition above about 50%;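 note: plate controls were vehicle with enzyme for no effect and no enzyme for full effect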
Dyrk1A artifact: ADP-Glo luciferase interference, Dyrk1A counter-screen | ADP-Glo luciferase artifact assay, no Dyrk1A, luminescence | AID 588348 | 1,300 tested, under 10 active | shares compounds with DYRK1A inh | AC50, µM (highest dose often 12 µM), for inactives: at the highest dose activity change, negative = inhibition;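 active = fitted half-maximal dose AC50 no more than ten times the top valid tested dose, with luminescence dropping as dose rises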
The depositor's hits bear a star; i = inactive; u = inconclusive; x = no result shown. Only some compounds are listed: those with a hit (about 0.99% of all), similar ones and a draw of the others.

SMILES	GSK3A inh	AI-2 QS mod	GSK3B inh	STK33 inh	Rce1 inh	DYRK1A inh	Dyrk1A artifact
CCC(=O)Nc1c(C#N)c2nc3ccccc3nc2n1C1CCCCC1	10	8	-11	-2	i	44	x
C[C@@H]1O[C@@H](O[C@H]2[C@H](O)[C@@H](O)[C@H](Oc3c(-c4ccc(O)cc4)oc4cc(O)cc(O)c4c3=O)O[C@@H]2CO)[C@H](O)[C@H](O)[C@H]1O	-3	x	x	2	x	6	x
O=C(/C=C/c1ccccc1)Nc1cccc(C(=O)NC2CC2)c1	x	x	x	x	x	63*	8%
CCCOc1ccc(/C=N/NC(=O)CN2CCCCC2)cc1	3	0	-4	-2	i	71*	10%
COc1cc2cnc(-c3ccccc3)c(-c3ccc([N+](=O)[O-])cc3)c2cc1OC	-3	x	x	0	x	51*	9%
Cc1cccc(OCC(=O)Nc2nc3ccc([N+](=O)[O-])cc3s2)c1C	10	0	-1	7	i	1	x
O=C(CCC1CCCN(C(=O)c2cccc(F)c2)C1)N1CCN(c2ccccn2)CC1 (stereo not drawn)	-4	4	4	-1	i	-2	x
CCCN1C(=O)c2ccccc2NC1c1ccc(O)c(OCC)c1 (stereo not drawn)	0	8	1	0	i	4	x
COc1cc(OC)c(/C=N/n2c(C3CCCCC3)n[nH]c2=S)c(OC)c1	-1	-1	-1	1	i	-2	x
O=c1c2ccccc2sc2ccc(C#CC3(O)CCCCC3)cc12	3	-8	-2	0	i	11	x
COC(=O)c1c(-c2ccc(S(C)(=O)=O)cc2)sc2ccc(OC)cc12	-2	x	x	0	x	51*	10%
CCOC(=O)CSC1=NC(=O)/C(=C/c2ccc(OC)cc2)S1	2	14	-6	0	i	71*	8%
CCn1c2ccccc2c2nc3cc(C(=O)O)ccc3nc21	x	x	x	x	x	62*	10%
O=C(O)c1cccnc1Sc1ccc(Cl)cc1	-1	u	4	-1	i	2	x
Cn1c(C(=O)N2CCCC2)cc2c(=O)n(C)c3ccccc3c21	x	x	x	x	x	75*	9%
O=C(NNC1=C(C(=O)C(F)(F)F)CCC1)c1ccccc1O	-2	3	1	2	i	56*	10%
N#CC1=C(N)Oc2ccc3ccc(O)cc3c2C1c1ccsc1 (stereo not drawn)	x	18	-1	x	i	77*	7%
Cc1cc(C)n2c(nc3ccccc32)c1C(=O)NN	-4	12	7	-1	i	x	x
NC1=NC(=O)/C(=C/c2ccc(-c3ccc(S(N)(=O)=O)cc3)o2)S1	65*	3	-2	0	i	77*	13%
COc1ccc(Nc2ncnc3nc[nH]c23)cc1OC	19	-28	-1	10	i	50*	7%
CCC[C@H](CN[C@@H](CNC)[C@H](C)CC)NCCc1cc(C(F)(F)F)cc(C(F)(F)F)c1	7	0	-4	1	i	9	x
CC1CCN(c2ncnc3nc[nH]c23)CC1	18	-18	-6	17	i	81*	8%
Cc1cccc(C)c1NC(=O)COC(=O)/C=C/c1ccc(S(=O)(=O)N2CCOCC2)cc1	0	x	x	-1	x	0	x
N#Cc1sc2nc(C3CC3)cc(-c3ccccc3)c2c1N	19	-3	-7	3	i	-1	x
O=[N+]([O-])c1cc(S(=O)(=O)N2CCCC2)ccc1N/N=C1/CCCc2ccccc21	-3	11	1	0	i	-2	x
O=[N+]([O-])c1cc(/C=N/O)ccc1N1CCCC1	x	5	-52*	13	x	50*	9%
Cc1ccc(SCCC(=O)Nc2ccc(OCc3ccccc3)cc2)cc1	-2	-6	1	0	i	0	x
CCC(=O)Nc1nc(-c2ccc3c(c2)OCCO3)cs1	-2	2	2	1	i	52*	11%

Bioassay records from PubChem.
